Activity calls are given as the source filed them. The calls are words filed in the database; no cut-off is given here.
Assays:
[1] = biological target: Cyclin-dependent kinase 2/cyclin E1 (Homo sapiens, UniProt P24941); test: Inhibition of CDK2/cyclin E; format: protein-complex assay
A2780 [2] = test: Antiproliferative activity against human A2780 cells; format: functional, cell-based
[3] = biological target: High affinity nerve growth factor receptor (Homo sapiens, UniProt P04629); test: Inhibition of TRKA
[4] = biological target: Serine/threonine-protein kinase Nek6 (Homo sapiens, UniProt Q9HC98); test: Inhibition of NEK6
[5] = biological target: Mitogen-activated protein kinase 1 (Homo sapiens, UniProt P28482); test: Inhibition of ERK2
Sequence of Mitogen-activated protein kinase 1 (P28482 whole entry): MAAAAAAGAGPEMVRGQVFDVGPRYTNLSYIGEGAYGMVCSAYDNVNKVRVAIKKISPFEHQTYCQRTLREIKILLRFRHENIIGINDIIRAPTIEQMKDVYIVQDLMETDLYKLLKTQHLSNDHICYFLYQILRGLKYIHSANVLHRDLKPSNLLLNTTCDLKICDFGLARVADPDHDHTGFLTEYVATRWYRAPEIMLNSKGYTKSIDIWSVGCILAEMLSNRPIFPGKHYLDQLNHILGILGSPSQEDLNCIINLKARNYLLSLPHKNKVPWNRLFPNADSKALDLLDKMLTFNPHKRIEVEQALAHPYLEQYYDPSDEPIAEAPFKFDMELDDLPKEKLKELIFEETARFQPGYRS

[6] = biological target: Receptor-type tyrosine-protein kinase FLT3 (Homo sapiens, UniProt P36888); test: Inhibition of FLT3
A2780 [7] = test: Cell cycle arrest in human A2780 cells assessed as increase of phospho Ser10 histone H3 level after 24 hrs by Western blotting analysis; format: functional, cell-based
How it was run: (§1)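 A2780 cells were treated for 24 h at 0.05, 0.5 and 5 µM, with nocodazole as positive control. Lysates were immunoblotted for pSer10 histone H3, pThr199 nucleophosmin, cyclin B1, cyclin A, PARP cleavage and caspase 3 activation.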

Insulin receptor = Insulin receptor (Homo sapiens, UniProt P06213); test: Inhibition of IR
[8] = Tmax in Nu/Nu Balb Harlan mouse at 10 mg/kg, po; format: ADME, organism-based; parameters: dose 10 mg/kg, route oral; settings: in vivo
[9] = biological target: Tyrosine-protein kinase JAK2 (Homo sapiens, UniProt O60674); test: Inhibition of JAK2
Sequence of Tyrosine-protein kinase JAK2 (O60674 whole entry): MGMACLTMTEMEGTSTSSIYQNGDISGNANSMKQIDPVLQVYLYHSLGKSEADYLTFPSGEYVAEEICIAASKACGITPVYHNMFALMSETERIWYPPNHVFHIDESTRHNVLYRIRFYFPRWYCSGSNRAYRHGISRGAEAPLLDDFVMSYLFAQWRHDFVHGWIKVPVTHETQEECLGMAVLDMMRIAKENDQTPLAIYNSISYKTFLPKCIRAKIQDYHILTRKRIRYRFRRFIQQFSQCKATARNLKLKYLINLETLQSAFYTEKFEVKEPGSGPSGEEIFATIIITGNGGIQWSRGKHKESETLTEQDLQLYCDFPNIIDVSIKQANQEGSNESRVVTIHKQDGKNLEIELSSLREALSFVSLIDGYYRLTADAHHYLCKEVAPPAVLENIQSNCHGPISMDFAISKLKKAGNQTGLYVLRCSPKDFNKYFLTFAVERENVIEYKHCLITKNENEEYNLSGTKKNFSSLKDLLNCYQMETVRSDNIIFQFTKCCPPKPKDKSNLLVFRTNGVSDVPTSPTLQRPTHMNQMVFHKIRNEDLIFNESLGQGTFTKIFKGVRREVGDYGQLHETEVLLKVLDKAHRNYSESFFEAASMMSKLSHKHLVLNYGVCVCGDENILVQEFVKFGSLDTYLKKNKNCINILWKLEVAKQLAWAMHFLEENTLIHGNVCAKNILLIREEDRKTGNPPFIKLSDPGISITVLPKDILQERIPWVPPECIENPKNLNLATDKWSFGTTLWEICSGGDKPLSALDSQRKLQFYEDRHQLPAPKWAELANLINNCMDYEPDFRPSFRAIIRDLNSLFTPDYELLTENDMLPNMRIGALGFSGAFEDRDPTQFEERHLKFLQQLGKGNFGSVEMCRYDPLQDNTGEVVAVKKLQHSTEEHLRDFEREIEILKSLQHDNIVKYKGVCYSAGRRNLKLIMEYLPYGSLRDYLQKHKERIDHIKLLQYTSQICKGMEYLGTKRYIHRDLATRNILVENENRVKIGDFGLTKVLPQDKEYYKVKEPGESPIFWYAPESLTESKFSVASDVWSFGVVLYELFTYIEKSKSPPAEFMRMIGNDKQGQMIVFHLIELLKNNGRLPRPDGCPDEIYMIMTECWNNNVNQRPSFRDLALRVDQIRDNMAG

[10] = Apparent permeability of the compound by PAMPA; format: ADME
[11] = biological target: Hepatocyte growth factor receptor (Homo sapiens, UniProt P08581); test: Inhibition of MET
A2780 [12] = test: Induction of apoptosis in human A2780 cells assessed as caspase3 activation at 5 uM after 24 hrs by Western blotting analysis; format: functional, cell-based; how it was run: as §1
[13] = biological target: Proto-oncogene tyrosine-protein kinase receptor Ret (Homo sapiens, UniProt P07949); test: Inhibition of RET
[14] = Inhibition of PDGFR
[15] = Clearance in Nu/Nu Balb Harlan mouse at 10 mg/kg, iv; format: ADME, organism-based; parameters: dose 10 mg/kg, route intravenous; settings: in vivo
How it was run: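 Male Balb Nu/Nu mice (Harlan) received a single 10 mg/kg intravenous dose, n = 3 animals per study. Vehicle was either trifluoroacetate salt in dextrose or free base in 50% PEG 400/glucosate, depending on compound. Parameters were reported as mean ± standard deviation.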

A2780 [16] = test: Cell cycle arrest in human A2780 cells assessed as accumulation at G2/M phase at 0.05 to 5 uM after 24 hrs by FACS analysis; format: functional, cell-based
How it was run: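 A2780 cells were exposed for 24 h to 0.05, 0.5 or 5 µM. Cell-cycle distribution was read by flow cytometry (FACS), scoring G2-M accumulation. Nocodazole-treated cells served as positive control.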

[17] = biological target: Serine/threonine-protein kinase PAK 4 (Homo sapiens, UniProt O96013); test: Inhibition of PAK4
A2780 [18] = test: Induction of apoptosis in human A2780 cells assessed as PARP cleavage at 5 uM after 24 hrs by Western blotting analysis; format: functional, cell-based; how it was run: as §1
HCT-116 = test: Antiproliferative activity against human HCT116 cells; format: functional, cell-based
[19] = biological target: Tyrosine-protein kinase ABL1 (Homo sapiens, UniProt P00519); test: Inhibition of c-ABL
[20] = biological target: Epidermal growth factor receptor (Homo sapiens, UniProt P04626+P00533+Q15303+P21860); test: Inhibition of EGFR1; format: protein assay
[21] = biological target: MAP kinase-activated protein kinase 2 (Homo sapiens, UniProt P49137); test: Inhibition of MAP-KAPK2
Sequence of MAP kinase-activated protein kinase 2 (P49137 whole entry): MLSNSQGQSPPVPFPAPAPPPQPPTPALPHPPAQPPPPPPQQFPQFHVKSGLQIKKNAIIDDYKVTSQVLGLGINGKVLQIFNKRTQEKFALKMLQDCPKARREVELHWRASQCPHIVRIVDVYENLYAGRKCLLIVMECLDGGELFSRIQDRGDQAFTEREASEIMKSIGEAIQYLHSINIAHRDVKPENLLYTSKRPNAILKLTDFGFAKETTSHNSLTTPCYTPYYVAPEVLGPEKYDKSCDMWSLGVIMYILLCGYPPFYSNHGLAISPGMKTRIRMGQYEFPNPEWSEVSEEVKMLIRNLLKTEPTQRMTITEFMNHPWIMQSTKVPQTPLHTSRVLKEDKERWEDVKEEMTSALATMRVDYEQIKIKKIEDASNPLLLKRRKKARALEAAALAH

[22] = biological target: Insulin-like growth factor 1 receptor (Homo sapiens, UniProt P08069); test: Inhibition of IGFR1
Sequence of Insulin-like growth factor 1 receptor (P08069 31-736 limits assumed): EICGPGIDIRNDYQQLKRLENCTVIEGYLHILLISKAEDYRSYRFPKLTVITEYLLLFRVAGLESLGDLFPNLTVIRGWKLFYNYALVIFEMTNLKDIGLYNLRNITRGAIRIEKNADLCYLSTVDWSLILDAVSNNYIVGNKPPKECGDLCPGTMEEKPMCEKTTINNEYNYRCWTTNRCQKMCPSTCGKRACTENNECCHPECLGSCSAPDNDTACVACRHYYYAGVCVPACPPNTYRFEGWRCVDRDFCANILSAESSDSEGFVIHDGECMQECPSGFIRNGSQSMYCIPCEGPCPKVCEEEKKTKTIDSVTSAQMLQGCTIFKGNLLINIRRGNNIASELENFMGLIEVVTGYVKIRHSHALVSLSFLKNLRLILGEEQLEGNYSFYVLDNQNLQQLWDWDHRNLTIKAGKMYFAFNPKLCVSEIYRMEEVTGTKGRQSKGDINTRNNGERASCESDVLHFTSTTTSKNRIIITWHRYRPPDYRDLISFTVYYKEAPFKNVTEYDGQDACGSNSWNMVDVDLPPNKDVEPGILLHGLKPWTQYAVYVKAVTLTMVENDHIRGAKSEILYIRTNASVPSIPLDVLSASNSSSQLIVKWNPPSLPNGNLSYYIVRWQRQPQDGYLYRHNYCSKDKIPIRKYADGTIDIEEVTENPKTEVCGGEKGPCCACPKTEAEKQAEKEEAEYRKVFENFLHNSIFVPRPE
Sequence of Insulin-like growth factor 1 receptor (P08069 741-1367 limits assumed): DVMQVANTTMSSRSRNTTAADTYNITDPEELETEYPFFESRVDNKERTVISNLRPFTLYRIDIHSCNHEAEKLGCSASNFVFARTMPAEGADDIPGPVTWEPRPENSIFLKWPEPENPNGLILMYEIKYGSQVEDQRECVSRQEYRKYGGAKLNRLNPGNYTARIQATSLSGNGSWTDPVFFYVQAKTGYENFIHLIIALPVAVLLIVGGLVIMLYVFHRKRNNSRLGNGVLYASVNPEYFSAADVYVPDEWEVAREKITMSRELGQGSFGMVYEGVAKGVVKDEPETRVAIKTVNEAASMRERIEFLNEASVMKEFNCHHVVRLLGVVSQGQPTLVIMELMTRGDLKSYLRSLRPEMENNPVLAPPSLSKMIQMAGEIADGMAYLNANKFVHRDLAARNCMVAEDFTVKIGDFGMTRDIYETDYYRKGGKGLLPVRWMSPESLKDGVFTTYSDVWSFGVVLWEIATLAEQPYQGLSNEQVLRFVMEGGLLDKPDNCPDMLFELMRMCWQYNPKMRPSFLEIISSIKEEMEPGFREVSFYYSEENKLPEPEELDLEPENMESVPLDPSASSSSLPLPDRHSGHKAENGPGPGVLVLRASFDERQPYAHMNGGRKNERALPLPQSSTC

A2780 [23] = test: Cell cycle arrest in human A2780 cells assessed as reduction of phospho Ser46 TCTP level at 0.05 to 5 uM after 1 hr by Western blotting analysis; format: functional, cell-based
How it was run: (§2)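 A2780 cells got 1 h exposure at 0.05, 0.5 and 5 µM, with nocodazole-treated cells as comparator. Western blot was used to probe the PLK1 substrate marker pSer46 TCTP and the mitotic marker pSer10 histone H3.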

LNCaP = test: Antiproliferative activity against human LNCAP cells; format: functional, cell-based
[24] = biological target: Cyclin-dependent kinase 2/cyclin A (Homo sapiens, UniProt P24941); test: Inhibition of CDK2/cyclin A; format: protein-complex assay
[25] = Oral bioavailability in Nu/Nu Balb Harlan mouse at 10 mg/kg; format: ADME, organism-based; settings: in vivo
[26] = Inhibition of CK2
A-375 = test: Antiproliferative activity against human A375 cells; format: functional, cell-based
Aurora kinase A = biological target: T1, Aurora kinase A (Homo sapiens, UniProt O14965); test: Inhibition of Aurora-A
T1 sequence (O14965 whole entry): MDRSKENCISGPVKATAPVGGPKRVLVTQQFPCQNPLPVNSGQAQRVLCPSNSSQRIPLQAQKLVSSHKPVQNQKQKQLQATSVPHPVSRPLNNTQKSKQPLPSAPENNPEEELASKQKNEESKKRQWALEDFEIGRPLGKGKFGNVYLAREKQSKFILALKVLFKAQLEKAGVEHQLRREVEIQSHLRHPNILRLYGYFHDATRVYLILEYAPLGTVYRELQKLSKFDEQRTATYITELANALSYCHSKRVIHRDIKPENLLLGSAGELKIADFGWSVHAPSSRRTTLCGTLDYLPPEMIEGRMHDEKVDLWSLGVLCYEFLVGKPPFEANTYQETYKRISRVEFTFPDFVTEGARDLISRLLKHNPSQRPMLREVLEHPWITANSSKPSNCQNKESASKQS

[27] = biological target: Serine/threonine-protein kinase PLK2 (Homo sapiens, UniProt Q9NYY3); test: Inhibition of PLK2
Sequence of Serine/threonine-protein kinase PLK2 (Q9NYY3 whole entry): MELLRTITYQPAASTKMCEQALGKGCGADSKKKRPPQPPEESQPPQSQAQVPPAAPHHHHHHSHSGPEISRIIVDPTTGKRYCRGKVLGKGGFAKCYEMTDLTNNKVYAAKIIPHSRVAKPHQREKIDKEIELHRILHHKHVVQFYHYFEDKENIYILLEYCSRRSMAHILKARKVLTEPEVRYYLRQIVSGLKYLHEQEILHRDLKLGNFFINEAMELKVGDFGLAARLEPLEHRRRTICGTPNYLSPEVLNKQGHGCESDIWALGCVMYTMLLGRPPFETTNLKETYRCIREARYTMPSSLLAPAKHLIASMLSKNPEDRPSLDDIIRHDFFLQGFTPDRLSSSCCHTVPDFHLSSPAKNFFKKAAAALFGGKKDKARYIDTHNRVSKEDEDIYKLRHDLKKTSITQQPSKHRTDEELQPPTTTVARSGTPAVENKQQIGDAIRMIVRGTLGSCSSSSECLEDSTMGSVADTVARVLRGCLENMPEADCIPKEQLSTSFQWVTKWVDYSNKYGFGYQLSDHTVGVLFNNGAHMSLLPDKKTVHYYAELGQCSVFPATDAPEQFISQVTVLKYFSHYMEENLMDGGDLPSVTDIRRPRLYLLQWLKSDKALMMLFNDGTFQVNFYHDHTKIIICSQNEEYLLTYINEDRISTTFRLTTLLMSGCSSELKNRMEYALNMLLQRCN

[28] = biological target: Tyrosine-protein kinase Lck (Homo sapiens, UniProt P06239); test: Inhibition of LCK
[29] = biological target: RAC-alpha serine/threonine-protein kinase (Homo sapiens, UniProt P31749); test: Inhibition of AKT1
Sequence of RAC-alpha serine/threonine-protein kinase (P31749 whole entry): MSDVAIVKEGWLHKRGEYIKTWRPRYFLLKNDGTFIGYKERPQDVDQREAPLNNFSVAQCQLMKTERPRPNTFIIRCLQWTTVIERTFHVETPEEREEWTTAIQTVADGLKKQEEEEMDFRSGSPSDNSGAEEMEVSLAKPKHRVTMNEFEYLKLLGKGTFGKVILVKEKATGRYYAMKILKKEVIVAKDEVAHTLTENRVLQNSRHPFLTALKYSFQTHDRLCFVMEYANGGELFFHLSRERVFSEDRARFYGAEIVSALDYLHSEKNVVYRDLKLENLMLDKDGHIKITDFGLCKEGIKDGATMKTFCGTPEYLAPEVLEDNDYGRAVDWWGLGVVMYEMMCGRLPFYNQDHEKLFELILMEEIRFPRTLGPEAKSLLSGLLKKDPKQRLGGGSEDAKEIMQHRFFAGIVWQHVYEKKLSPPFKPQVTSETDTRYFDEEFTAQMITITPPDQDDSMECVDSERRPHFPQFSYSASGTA

[30] = biological target: cAMP-dependent protein kinase catalytic subunit alpha (Homo sapiens, UniProt P17612); test: Inhibition of PKAalpha
A2780 [31] = test: Cell cycle arrest in human A2780 cells assessed as induction of phospho Thr199 nucleophosmin level after 24 hrs by Western blotting analysis; format: functional, cell-based; how it was run: as §1
[32] = biological target: Cyclin-dependent kinase 5 activator 1 (Homo sapiens, UniProt Q15078); test: Inhibition of CDK5/P25
[33] = biological target: Mast/stem cell growth factor receptor Kit (Homo sapiens, UniProt P10721); test: Inhibition of KIT
[34] = Intrinsic clearance in human liver microsomes at 1 uM; format: ADME, Microsome; settings: read-out: CLH
[35] = biological target: Serine/threonine-protein kinase 26 (Homo sapiens, UniProt Q9P289); test: Inhibition of MST4
Sequence of Serine/threonine-protein kinase 26 (Q9P289 whole entry): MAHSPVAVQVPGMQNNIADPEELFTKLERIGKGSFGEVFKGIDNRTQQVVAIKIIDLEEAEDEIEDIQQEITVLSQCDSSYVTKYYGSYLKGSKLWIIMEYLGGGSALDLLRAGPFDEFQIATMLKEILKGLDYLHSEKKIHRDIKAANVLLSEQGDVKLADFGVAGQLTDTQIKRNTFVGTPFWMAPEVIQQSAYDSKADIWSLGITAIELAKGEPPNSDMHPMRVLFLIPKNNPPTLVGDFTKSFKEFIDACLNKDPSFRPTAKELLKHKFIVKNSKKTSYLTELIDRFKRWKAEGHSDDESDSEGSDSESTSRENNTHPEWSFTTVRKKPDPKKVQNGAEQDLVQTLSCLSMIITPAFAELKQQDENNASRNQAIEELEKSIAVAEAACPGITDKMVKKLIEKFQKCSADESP

[36] = biological target: Cell division cycle 7-related protein kinase (Homo sapiens, UniProt O00311); test: Inhibition of CDC7
A2780 [37] = test: Cell cycle arrest in human A2780 cells assessed as increase of phospho Ser10 histone H3 level at 0.05 to 5 uM after 1 hr by Western blotting analysis; format: functional, cell-based; how it was run: as §2
[38] = biological target: Serine/threonine-protein kinase Chk1 (Homo sapiens, UniProt O14757); test: Inhibition of CHK1

- IC50 [1]: > 10 µM
- IC50 (A2780 [2]): 37 nM
- IC50 [3]: > 10 µM
- IC50 [4]: > 10 µM
- IC50 [5]: > 10 µM
- IC50 [6]: 659 nM
- IC50 (Insulin receptor): > 10 µM
- Tmax [8]: 1.5 h
- IC50 [9]: > 10 µM
- Papp [10]: 5.79 ×10⁻⁶ cm/s
- IC50 [11]: > 10 µM
- IC50 [13]: > 10 µM
- IC50 [14]: > 10 µM
- clearance [15]: 66.4 mL/min/kg
- IC50 [17]: > 10 µM
- IC50 (HCT-116): 32 nM
- IC50 [19]: > 10 µM
- IC50 [20]: > 10 µM
- IC50 [21]: > 10 µM
- IC50 [22]: > 10 µM
- IC50 (LNCaP): 26 nM
- IC50 [24]: > 10 µM
- bioavailability [25]: 52%
- IC50 [26]: 420 nM
- IC50 (A-375): 27 nM
- IC50 (Aurora kinase A): > 10 µM
- IC50 [27]: > 10 µM
- IC50 [28]: > 10 µM
- IC50 [29]: > 10 µM
- IC50 [30]: > 10 µM
- IC50 [32]: > 10 µM
- IC50 [33]: > 10 µM
- CLint scaled at 1 µM [34]: 16.5 mL/min/kg
- IC50 [35]: > 10 µM
- IC50 [36]: > 10 µM
- IC50 [38]: > 10 µM
Structure (SMILES): CN1CCN(c2ccc(OC(F)(F)F)c(Nc3nccc(-c4cc5c(n4C)CCNC5=O)n3)c2)CC1
- Activity (A2780 [7]): Dose-dependent effect
- Activity (A2780 [12]): Active
- Activity (A2780 [16]): Active
- Activity (A2780 [18]): Active
- Activity (A2780 [23]): Active
- Activity (A2780 [31]): Dose-dependent effect
- Activity (A2780 [37]): Active

Source: ChEMBL document CHEMBL1933058, “5-(2-amino-pyrimidin-4-yl)-1H-pyrrole and 2-(2-amino-pyrimidin-4-yl)-1,5,6,7-tetrahydro-pyrrolo[3,2-c]pyridin-4-one derivatives as new classes of selective and orally available Polo-like kinase 1 inhibitors” (Bioorg Med Chem Lett, 2012)
